“And” between values parts separate entries of the source, which are not always exact repeats. Equal entries are not always repeated.
Assays:
HOP-92 = assay: Antitumor activity against human HOP92 cells; assay type: functional; details: for TGI: read-out: pTGI (converted)
How it was run: (§1)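 Run by the NCI in its in vitro disease-oriented screen of about 60 human tumour cell lines. For each line it reports pGI50 (50% net growth inhibition), pTGI (total growth inhibition) and pLC50 (50% net cell death), each as –log molar concentration. Where an effect was not reached within the tested range, the highest tested concentration was used.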

NCI-H23 = assay: Antitumor activity against human NCI-H23 cells; assay type: functional; details: for TGI: read-out: pTGI (converted); how it was run: as §1
NCI-H522 = assay: Antitumor activity against human NCI-H522 cells; assay type: functional; details: for CC50: read-out: Log LC50 (the source's name) (converted); for TGI: read-out: pTGI (converted); how it was run: as §1
KM12 = assay: Antitumor activity against human KM12 cells; assay type: functional; details: for TGI: read-out: pTGI (converted); how it was run: as §1
SF-295 = assay: Antitumor activity against human SF295 cells; assay type: functional; details: for CC50: read-out: Log LC50 (the source's name) (converted); for TGI: read-out: pTGI (converted); how it was run: as §1
LOX IMVI = assay: Antitumor activity against human LOXIMVI cells; assay type: functional; details: for TGI: read-out: pTGI (converted); how it was run: as §1
Malme-3M = assay: Antitumor activity against human MALME3M cells; assay type: functional; details: for CC50: read-out: Log LC50 (the source's name) (converted); for TGI: read-out: pTGI (converted); how it was run: as §1
M14 = assay: Antitumor activity against human M14 cells; assay type: functional; details: for CC50: read-out: Log LC50 (the source's name) (converted); for TGI: read-out: pTGI (converted); how it was run: as §1
SK-MEL-5 = assay: Antitumor activity against human SKMEL5 cells; assay type: functional; details: for TGI: read-out: pTGI (converted); how it was run: as §1
UACC-62 = assay: Antitumor activity against human UACC62 cells; assay type: functional; details: for TGI: read-out: pTGI (converted)
How it was run: (§2)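 NCI 60-cell-line screen. Parameters were GI50 (50% net growth inhibition), TGI and LC50, each reported as –log molar concentration. Where an effect was not reached within the tested range, the highest tested concentration was used in the calculation.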

SK-OV-3 = assay: Antitumor activity against human SKOV3 cells; assay type: functional; details: for TGI: read-out: pTGI (converted); how it was run: as §1
786-0 = assay: Antitumor activity against human 786-0 cells; assay type: functional; details: for CC50: read-out: Log LC50 (the source's name) (converted); for TGI: read-out: pTGI (converted); how it was run: as §1
ACHN = assay: Antitumor activity against human ACHN cells; assay type: functional; details: for TGI: read-out: pTGI (converted); how it was run: as §1
CAKI-1 = assay: Antitumor activity against human CAKI1 cells; assay type: functional; details: for TGI: read-out: pTGI (converted); how it was run: as §1
RXF 393 = assay: Antitumor activity against human RXF393 cells; assay type: functional; details: for CC50: read-out: Log LC50 (the source's name) (converted); for TGI: read-out: pTGI (converted); how it was run: as §1
Tubulin (Sus scrofa) = Tubulin (Sus scrofa) (UniProt P02554+P02550); assay: Inhibition of pig brain tubulin polymerization
Tubulin (Sus scrofa), sequence (P02550 whole entry, looked up): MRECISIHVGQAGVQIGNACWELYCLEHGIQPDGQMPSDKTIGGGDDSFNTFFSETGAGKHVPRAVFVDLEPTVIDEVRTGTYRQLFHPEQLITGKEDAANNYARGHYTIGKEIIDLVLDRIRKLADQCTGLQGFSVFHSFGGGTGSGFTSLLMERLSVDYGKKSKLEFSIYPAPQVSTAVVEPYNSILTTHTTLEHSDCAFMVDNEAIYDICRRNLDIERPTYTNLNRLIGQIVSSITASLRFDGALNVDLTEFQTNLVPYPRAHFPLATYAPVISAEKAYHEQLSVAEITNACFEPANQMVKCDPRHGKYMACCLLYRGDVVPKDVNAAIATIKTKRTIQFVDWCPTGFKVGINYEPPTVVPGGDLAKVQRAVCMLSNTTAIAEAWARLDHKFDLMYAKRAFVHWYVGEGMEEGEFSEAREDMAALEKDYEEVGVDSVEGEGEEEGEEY
Tubulin (Sus scrofa), sequence (P02554 whole entry, looked up): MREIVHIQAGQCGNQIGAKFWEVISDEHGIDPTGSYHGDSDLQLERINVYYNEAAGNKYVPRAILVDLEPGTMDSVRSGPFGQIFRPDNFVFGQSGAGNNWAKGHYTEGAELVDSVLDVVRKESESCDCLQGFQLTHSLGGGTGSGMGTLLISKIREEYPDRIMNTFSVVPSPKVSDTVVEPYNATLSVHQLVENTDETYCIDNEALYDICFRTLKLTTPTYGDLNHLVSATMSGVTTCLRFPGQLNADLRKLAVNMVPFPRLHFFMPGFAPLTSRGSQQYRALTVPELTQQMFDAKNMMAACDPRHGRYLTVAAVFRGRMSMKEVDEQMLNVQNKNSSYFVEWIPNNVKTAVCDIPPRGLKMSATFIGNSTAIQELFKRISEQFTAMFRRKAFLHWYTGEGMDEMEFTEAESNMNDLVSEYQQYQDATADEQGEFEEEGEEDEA

BT-549 = assay: Antitumor activity against human BT549 cells; assay type: functional; details: for TGI: read-out: pTGI (converted); how it was run: as §1
RPMI-8226 = assay: Antitumor activity against human RPMI8226 cells; assay type: functional; details: for CC50: read-out: Log LC50 (the source's name) (converted); for TGI: read-out: pTGI (converted); how it was run: as §1
SR = assay: Antitumor activity against human SR cells; assay type: functional; details: for TGI: read-out: pTGI (converted); how it was run: as §2
SN12C = assay: Antitumor activity against human SN12C cells; assay type: functional; details: for TGI: read-out: pTGI (converted); how it was run: as §1
DU-145 = assay: Antitumor activity against human DU145 cells; assay type: functional; details: for CC50: read-out: Log LC50 (the source's name) (converted); how it was run: as §1
MCF7 [1] = assay: Antitumor activity against human MCF7 cells; assay type: functional; details: for TGI: read-out: pTGI (converted); how it was run: as §1
Hs-578T = assay: Antitumor activity against human HS578T cells; assay type: functional; details: for CC50: read-out: Log LC50 (the source's name) (converted); for TGI: read-out: pTGI (converted); how it was run: as §1
MCF7 [2] = assay: Resistance index, Ratio of GI50 for human multidrug-resistant MCF7 cells to GI50 for human MCF7 cells; assay type: functional
How it was run: (§3)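 Growth inhibition by MTT after 72 h incubation. Resistant sublines: LoVoDoxo and MCF-7 MDR were kept in 0.1 µg/mL doxorubicin; CEMVbl-100 was selected against vinblastine. GI50 given as mean ± SEM of three independent experiments. Resistance index is resistant-line GI50 over parental GI50.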

CCRF-CEM = assay: Growth inhibition of human CEM cells after 72 hrs by MTT assay; assay type: functional; how it was run: as §3
UO-31 = assay: Antitumor activity against human UO31 cells; assay type: functional; how it was run: as §2

`O=c1[nH]c2cc(Cl)c(Cl)cc2n2cc3ccccc3c12` gave a GI50 (HOP-92) of 18.2 µM, an LC50 (HOP-92) of 66.1 µM and a TGI (HOP-92) of 34.7 µM. For the same compound, the GI50 (NCI-H23) was 17.4 µM, the LC50 (50% net cell kill) (NCI-H23) was 56.2 µM and the TGI (NCI-H23) was 30.9 µM. It also gave a GI50 (NCI-H522) of 10.2 µM, a CC50 (NCI-H522) of 93.3 µM and a TGI (NCI-H522) of 30.9 µM. For the same compound, the GI50 (KM12) was 17.4 µM, the LC50 (50% net cell death) (KM12) was 56.2 µM and the TGI (KM12) was 30.9 µM. It also gave a GI50 (SF-295) of 16.2 µM, a CC50 (SF-295) of 55 µM and a TGI (SF-295) of 30.2 µM. For the same compound, the GI50 (LOX IMVI) was 17.4 µM, the LC50 (50% net cell kill) (LOX IMVI) was 56.2 µM and the TGI (LOX IMVI) was 30.9 µM. The GI50 (Malme-3M) was 17 µM, the CC50 (Malme-3M) was 63.1 µM and the TGI (Malme-3M) was 32.4 µM. For the same compound, the GI50 (M14) was 22.9 µM, the CC50 (M14) was 69.2 µM and the TGI (M14) was 39.8 µM. The GI50 (SK-MEL-5) was 20 µM, the LC50 (SK-MEL-5) was 87.1 µM and the TGI (SK-MEL-5) was 41.7 µM. The GI50 (UACC-62) was 16.6 µM, the LC50 (UACC-62) was 55 µM and the TGI (UACC-62) was 30.2 µM. It also gave a GI50 (SK-OV-3) of 18.2 µM, an LC50 (50% net cell kill) (SK-OV-3) of 61.7 µM and a TGI (SK-OV-3) of 33.1 µM. For the same compound, the GI50 (786-0) was 25.1 µM, the CC50 (786-0) was 63.1 µM and the TGI (786-0) was 39.8 µM. The GI50 (ACHN) was 15.5 µM, the LC50 (50% net cell kill) (ACHN) was 53.7 µM and the TGI (ACHN) was 28.8 µM. The GI50 (CAKI-1) was 20.4 µM, the LC50 (CAKI-1) was 58.9 µM and the TGI (CAKI-1) was 34.7 µM. It also gave a GI50 (RXF 393) of 17.4 µM, a CC50 (RXF 393) of 56.2 µM and a TGI (RXF 393) of 30.9 µM. The Activity (Tubulin (Sus scrofa)) was > 10 µM, the GI50 (BT-549) was 26.3 µM and the LC50 (50% net cell kill) (BT-549) was > 100 µM. For the same compound, the TGI (BT-549) was 57.5 µM, the GI50 (RPMI-8226) was 22.4 µM and the CC50 (RPMI-8226) was > 100 µM. It also gave a TGI (RPMI-8226) of 49 µM, a GI50 (SR) of 17.4 µM and an LC50 (SR) of 87.1 µM. The TGI (SR) was 38.9 µM, the GI50 (SN12C) was 15.8 µM and the LC50 (SN12C) was 55 µM. For the same compound, the TGI (SN12C) was 29.5 µM, the GI50 (DU-145) was 31.6 µM and the GI50 (DU-145; Homo sapiens, DU-145) was 17.8 µM. It also gave a CC50 (DU-145; Homo sapiens, DU-145) of 56.2 µM, a GI50 (MCF7 [1]) of 21.4 µM and an LC50 (50% net cell kill) (MCF7 [1]) of 72.4 µM. For the same compound, the TGI (MCF7 [1]) was 39.8 µM, the GI50 (Hs-578T) was 20 µM and the CC50 (Hs-578T) was > 100 µM. For the same compound, the TGI (Hs-578T) was 52.5 µM, the RatioGI50 (MCF7 [2]) was 2.3 and the GI50 (CCRF-CEM) was 2.2 µM.

`O=c1[nH]c2ccccc2n2cc3ccccc3c12` gave a GI50 (HOP-92) of 3.98 µM, an LC50 (HOP-92) of 51.3 µM and a TGI (HOP-92) of 18.6 µM. For the same compound, the GI50 (NCI-H23) was 11.2 µM, the LC50 (50% net cell kill) (NCI-H23) was > 100 µM and the TGI (NCI-H23) was 36.3 µM. For the same compound, the GI50 (NCI-H522) was 13.8 µM, the CC50 (NCI-H522) was 75.9 µM and the TGI (NCI-H522) was 32.4 µM. It also gave a GI50 (KM12) of 19.1 µM, an LC50 (50% net cell death) (KM12) of 83.2 µM and a TGI (KM12) of 39.8 µM. It also gave a GI50 (SF-295) of 17.8 µM, a CC50 (SF-295) of 70.8 µM and a TGI (SF-295) of 35.5 µM. For the same compound, the GI50 (LOX IMVI) was 3.02 µM, the LC50 (50% net cell kill) (LOX IMVI) was 85.1 µM and the TGI (LOX IMVI) was 12 µM. For the same compound, the GI50 (Malme-3M) was 25.1 µM, the CC50 (Malme-3M) was 85.1 µM and the TGI (Malme-3M) was 46.8 µM. It also gave a GI50 (M14) of 6.46 µM, a CC50 (M14) of 64.6 µM and a TGI (M14) of 22.9 µM. For the same compound, the GI50 (SK-MEL-5) was 1.91 µM, the LC50 (SK-MEL-5) was 60.3 µM and the TGI (SK-MEL-5) was 14.8 µM. It also gave a GI50 (UACC-62) of 3.24 µM, an LC50 (UACC-62) of 45.7 µM and a TGI (UACC-62) of 15.8 µM. The GI50 (SK-OV-3) was 12.3 µM, the LC50 (50% net cell kill) (SK-OV-3) was > 100 µM and the TGI (SK-OV-3) was 35.5 µM. The GI50 (786-0) was 4.27 µM, the CC50 (786-0) was 55 µM and the TGI (786-0) was 18.2 µM. It also gave a GI50 (ACHN) of 1.82 µM, an LC50 (50% net cell kill) (ACHN) of 34.7 µM and a TGI (ACHN) of 7.24 µM. The GI50 (CAKI-1) was 17.8 µM, the LC50 (CAKI-1) was 70.8 µM and the TGI (CAKI-1) was 35.5 µM. For the same compound, the GI50 (RXF 393) was 6.31 µM, the CC50 (RXF 393) was > 100 µM and the TGI (RXF 393) was 30.2 µM. The Activity (Tubulin (Sus scrofa)) was > 10 µM, the GI50 (BT-549) was 19.1 µM and the LC50 (50% net cell kill) (BT-549) was > 100 µM. The TGI (BT-549) was 64.6 µM, the GI50 (RPMI-8226) was 3.72 µM and the CC50 (RPMI-8226) was > 100 µM. For the same compound, the TGI (RPMI-8226) was 22.4 µM, the GI50 (SR) was 2.88 µM and the LC50 (SR) was > 100 µM. The TGI (SR) was 7.76 µM, the GI50 (SN12C) was 1.66 µM and the LC50 (SN12C) was 31.6 µM. It also gave a TGI (SN12C) of 6.31 µM, a GI50 (UO-31) of 12.6 µM and a CC50 (UO-31; read-out: Log LC50 (the source's name) (converted)) of 56.2 µM. For the same compound, the TGI (UO-31; read-out: pTGI (converted)) was 26.9 µM, the GI50 (DU-145) was 7.59 µM and 38 µM and the CC50 (DU-145; Homo sapiens, DU-145) was > 100 µM. For the same compound, the GI50 (MCF7 [1]) was 10.5 µM, the LC50 (50% net cell kill) (MCF7 [1]) was > 100 µM and the TGI (MCF7 [1]) was > 100 µM. For the same compound, the GI50 (Hs-578T) was 0.525 µM, the CC50 (Hs-578T) was > 100 µM and the TGI (Hs-578T) was 34.7 µM. For the same compound, the RatioGI50 (MCF7 [2]) was 1.6 and the GI50 (CCRF-CEM) was 4.7 µM.

From ChEMBL document CHEMBL1144782, “Isoindolo[2,1-a]quinoxaline derivatives, novel potent antitumor agents with dual inhibition of tubulin polymerization and topoisomerase I” (2008)
